Laboratory results published in ChEMBL document CHEMBL4219124, “Alleviating CYP and hERG liabilities by structure optimization of dihydrofuran-fused tricyclic benzo[d]imidazole series - Potent, selective and orally efficacious microsomal prostaglandin E synthase-1 (mPGES-1) inhibitors: Part-2” (Bioorg Med Chem Lett, 2018).

Key:
[1] = Metabolic stability in human liver microsomes assessed as parent compound remaining at 1 uM after 60 mins in presence of NADPH by LC-MS/MS analysis; format: ADME, microsome; settings: read-out: Stability
Outline: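 Compound incubated 60 min at 37 °C with human, rat or guinea pig liver microsomes; percent parent remaining, triplicates.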

[2] = molecular target: T1, Prostacyclin synthase (Homo sapiens) (UniProt Q16647); experiment: Inhibition of recombinant human PGIS expressed in CHO cells at 10 uM relative to control; format: cell-based
T1 sequence (whole entry): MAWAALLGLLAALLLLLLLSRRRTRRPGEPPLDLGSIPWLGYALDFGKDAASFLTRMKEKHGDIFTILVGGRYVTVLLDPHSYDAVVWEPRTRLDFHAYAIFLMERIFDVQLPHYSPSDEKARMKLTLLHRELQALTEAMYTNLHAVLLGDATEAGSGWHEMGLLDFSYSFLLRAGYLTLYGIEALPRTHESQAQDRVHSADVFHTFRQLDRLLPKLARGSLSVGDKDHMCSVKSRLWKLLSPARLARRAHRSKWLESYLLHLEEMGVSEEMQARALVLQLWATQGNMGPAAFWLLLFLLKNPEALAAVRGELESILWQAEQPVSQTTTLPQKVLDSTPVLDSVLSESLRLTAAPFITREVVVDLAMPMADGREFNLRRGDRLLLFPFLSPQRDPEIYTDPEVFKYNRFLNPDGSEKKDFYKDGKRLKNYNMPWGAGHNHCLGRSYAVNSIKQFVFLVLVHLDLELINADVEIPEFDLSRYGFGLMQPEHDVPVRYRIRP

[3] = molecular target: T2, Prostaglandin E synthase 3 (Homo sapiens) (UniProt Q15185); experiment: Inhibition of cPGES in human U937 cells assessed as decrease in PGE2 production at 10 uM using arachidonic acid as substrate relative to control; format: cell-based
T2 sequence (whole entry): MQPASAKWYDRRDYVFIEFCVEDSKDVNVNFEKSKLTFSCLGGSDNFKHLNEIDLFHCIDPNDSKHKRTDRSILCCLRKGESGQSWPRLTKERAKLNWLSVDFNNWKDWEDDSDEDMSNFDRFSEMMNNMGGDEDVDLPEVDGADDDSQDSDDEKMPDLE
Outline: (§1)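 Selectivity panel against other prostanoid-pathway enzymes. % inhibition values are means of at least two experiments, each in duplicate.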

Prostaglandin E synthase = molecular target: T3, Prostaglandin E synthase (Homo sapiens, UniProt O14684); experiment: Inhibition of mPGES1 in human whole blood assessed as reduction in LPS-induced PGE2 production measured after 20 to 24 hrs
T3 sequence (O14684 whole entry): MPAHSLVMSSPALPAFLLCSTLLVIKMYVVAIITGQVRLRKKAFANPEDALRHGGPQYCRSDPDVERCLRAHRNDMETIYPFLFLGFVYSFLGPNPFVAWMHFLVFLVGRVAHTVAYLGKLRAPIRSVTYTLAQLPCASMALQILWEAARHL

CYP1A2 = molecular target: T4, CYP1A2 (Homo sapiens, UniProt P05177); experiment: Inhibition of CYP1A2 in human liver microsomes at 10 uM after 20 mins in presence of NADPH by LC-MS/MS analysis; format: ADME
T4 sequence (P05177 whole entry): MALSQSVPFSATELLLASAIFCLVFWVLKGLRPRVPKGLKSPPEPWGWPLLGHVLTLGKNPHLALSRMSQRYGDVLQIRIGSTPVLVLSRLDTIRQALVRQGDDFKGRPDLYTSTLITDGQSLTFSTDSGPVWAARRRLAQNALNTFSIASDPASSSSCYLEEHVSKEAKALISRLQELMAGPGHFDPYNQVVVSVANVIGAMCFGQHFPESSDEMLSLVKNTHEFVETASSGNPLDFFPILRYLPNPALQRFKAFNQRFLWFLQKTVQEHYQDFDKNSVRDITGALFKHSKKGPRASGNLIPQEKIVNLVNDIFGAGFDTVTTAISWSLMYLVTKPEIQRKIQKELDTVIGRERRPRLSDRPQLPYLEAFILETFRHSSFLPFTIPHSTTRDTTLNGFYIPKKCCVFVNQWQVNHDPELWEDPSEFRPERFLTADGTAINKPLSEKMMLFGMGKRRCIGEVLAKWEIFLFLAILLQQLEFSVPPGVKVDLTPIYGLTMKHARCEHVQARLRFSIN
Outline: (§2)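 Percent inhibition of each CYP isoform by test compound at 10 µM, compared with a no-inhibitor control. Run in triplicate.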

CYP2D6 = CYP2D6 (Homo sapiens, UniProt P10635); experiment: Inhibition of CYP2D6 in human liver microsomes at 10 uM after 20 mins in presence of NADPH by LC-MS/MS analysis; format: ADME; settings: liver microsomes; outline: as §2
CYP3A4 = CYP3A4 (Homo sapiens, UniProt P08684); experiment: Inhibition of CYP3A4 in human liver microsomes at 10 uM after 20 mins in presence of NADPH by LC-MS/MS analysis; format: ADME; outline: as §2
CYP2C9 = CYP2C9 (Homo sapiens, UniProt P11712); experiment: Inhibition of CYP2C9 in human liver microsomes at 10 uM after 20 mins in presence of NADPH by LC-MS/MS analysis; format: ADME; outline: as §2
CYP2C19 = CYP2C19 (Homo sapiens, UniProt P33261); experiment: Inhibition of CYP2C19 in human liver microsomes at 10 uM after 40 mins in presence of NADPH by LC-MS/MS analysis; format: ADME; outline: as §2
[4] = Protein binding in guinea pig plasma at 10 uM after 5 hrs by equilibrium dialysis based LC-MS/MS analysis; format: ADME, cell-free, Cavia porcellus; settings: read-out: PPB (converted)
Outline: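 Equilibrium dialysis at 10 μM compound; result expressed as percent bound.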

hERG (KCNH2) = hERG (KCNH2) (Homo sapiens, UniProt Q12809); experiment: Inhibition of human ERG at 10 uM by patch clamp assay relative to control
Outline: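 hERG current measured by patch clamp with test compound at 10 µM; result given as % inhibition.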

[5] = Inhibition of recombinant human COX2 assessed as decrease in PGE2 production at 10 uM using arachidonic acid as substrate preincubated for 15 mins prior to substrate addition for 5 mins relative to control; settings: recombinant COX2, probe arachidonic acid
[6] = molecular target: Hematopoietic prostaglandin D synthase (Homo sapiens) (UniProt O60760); experiment: Inhibition of PGDS (unknown origin) at 10 uM relative to control; outline: as §1
[7] = Inhibition of guinea pig mPGES1 expressed in CHO cells assessed as reduction in PGE2 production using PGH2 as substrate incubated for 10 mins followed by substrate addition measured for 1 min; parameters: species or system Cavia porcellus
Outline: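 Guinea pig mPGES-1 enzyme assay, run the same way as the human enzyme assay. IC50 for inhibition of PGE2 formation, read from curves built on at least two experiments, each in duplicate.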

[8] = Inhibition of mPGES1 in guinea pig whole blood assessed as reduction in LPS-induced PGE2 production measured after 20 to 24 hrs; settings: Cavia porcellus
Outline: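 Guinea pig whole blood stimulated with LPS. […] At least two experiments, each in duplicate.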

CHO = experiment: Inhibition of rat mPGES1 expressed in CHO cells assessed as reduction in PGE2 production at 10 uM using PGH2 as substrate incubated for 10 mins followed by substrate addition measured for 1 min relative to control; format: cell-based
Outline: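 Rodent enzyme protocol run as for the human and guinea pig mPGES-1 enzyme assays; single-concentration percent inhibition.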

Sequence of Hematopoietic prostaglandin D synthase (Homo sapiens) (O60760 whole entry): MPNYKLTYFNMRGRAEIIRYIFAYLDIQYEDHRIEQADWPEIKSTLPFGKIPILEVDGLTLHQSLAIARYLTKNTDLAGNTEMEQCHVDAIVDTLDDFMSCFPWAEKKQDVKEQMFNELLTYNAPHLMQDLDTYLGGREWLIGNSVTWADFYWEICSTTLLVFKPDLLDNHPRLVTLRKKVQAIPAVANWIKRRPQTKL
Sequence of CYP2C19 (P33261 whole entry): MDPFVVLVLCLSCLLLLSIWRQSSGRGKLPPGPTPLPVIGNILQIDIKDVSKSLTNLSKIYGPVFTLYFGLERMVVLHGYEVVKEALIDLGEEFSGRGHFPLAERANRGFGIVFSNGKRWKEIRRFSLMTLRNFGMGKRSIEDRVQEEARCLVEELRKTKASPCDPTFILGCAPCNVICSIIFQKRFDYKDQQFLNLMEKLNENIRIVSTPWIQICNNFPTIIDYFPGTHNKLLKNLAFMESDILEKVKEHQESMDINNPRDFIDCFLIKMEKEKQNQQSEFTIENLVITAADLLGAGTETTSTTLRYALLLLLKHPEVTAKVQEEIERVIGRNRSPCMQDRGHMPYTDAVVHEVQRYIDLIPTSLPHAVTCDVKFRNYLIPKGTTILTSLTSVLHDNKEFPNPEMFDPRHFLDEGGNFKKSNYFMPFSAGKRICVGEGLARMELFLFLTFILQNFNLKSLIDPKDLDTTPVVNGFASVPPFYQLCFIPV
Sequence of CYP2C9 (P11712 whole entry): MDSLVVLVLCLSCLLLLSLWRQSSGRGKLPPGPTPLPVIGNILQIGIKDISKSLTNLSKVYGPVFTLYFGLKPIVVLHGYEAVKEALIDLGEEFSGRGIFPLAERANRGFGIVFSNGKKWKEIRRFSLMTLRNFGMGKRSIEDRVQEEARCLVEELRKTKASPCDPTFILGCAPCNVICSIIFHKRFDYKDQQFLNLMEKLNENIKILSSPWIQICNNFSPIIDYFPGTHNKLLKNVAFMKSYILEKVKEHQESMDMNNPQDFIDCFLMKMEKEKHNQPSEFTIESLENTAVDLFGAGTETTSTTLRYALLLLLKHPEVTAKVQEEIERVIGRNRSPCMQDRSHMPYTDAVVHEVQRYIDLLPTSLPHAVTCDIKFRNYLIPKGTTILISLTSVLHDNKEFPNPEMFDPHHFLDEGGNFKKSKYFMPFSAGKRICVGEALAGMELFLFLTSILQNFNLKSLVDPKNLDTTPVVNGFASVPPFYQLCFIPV
Sequence of CYP3A4 (P08684 whole entry): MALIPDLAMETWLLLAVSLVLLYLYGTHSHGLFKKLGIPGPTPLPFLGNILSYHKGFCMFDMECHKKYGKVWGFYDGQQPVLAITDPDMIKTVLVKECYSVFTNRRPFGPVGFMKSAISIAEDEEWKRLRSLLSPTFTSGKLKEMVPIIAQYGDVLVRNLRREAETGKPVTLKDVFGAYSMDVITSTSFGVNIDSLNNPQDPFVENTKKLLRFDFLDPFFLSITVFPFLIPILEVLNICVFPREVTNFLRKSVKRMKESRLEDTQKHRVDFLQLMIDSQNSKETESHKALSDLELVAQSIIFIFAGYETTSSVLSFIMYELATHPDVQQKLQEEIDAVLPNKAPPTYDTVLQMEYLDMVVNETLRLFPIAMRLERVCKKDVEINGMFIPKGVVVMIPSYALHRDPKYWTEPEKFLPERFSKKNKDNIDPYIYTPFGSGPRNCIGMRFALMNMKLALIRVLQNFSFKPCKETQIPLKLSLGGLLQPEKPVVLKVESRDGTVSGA
Sequence of hERG (KCNH2) (Q12809 whole entry): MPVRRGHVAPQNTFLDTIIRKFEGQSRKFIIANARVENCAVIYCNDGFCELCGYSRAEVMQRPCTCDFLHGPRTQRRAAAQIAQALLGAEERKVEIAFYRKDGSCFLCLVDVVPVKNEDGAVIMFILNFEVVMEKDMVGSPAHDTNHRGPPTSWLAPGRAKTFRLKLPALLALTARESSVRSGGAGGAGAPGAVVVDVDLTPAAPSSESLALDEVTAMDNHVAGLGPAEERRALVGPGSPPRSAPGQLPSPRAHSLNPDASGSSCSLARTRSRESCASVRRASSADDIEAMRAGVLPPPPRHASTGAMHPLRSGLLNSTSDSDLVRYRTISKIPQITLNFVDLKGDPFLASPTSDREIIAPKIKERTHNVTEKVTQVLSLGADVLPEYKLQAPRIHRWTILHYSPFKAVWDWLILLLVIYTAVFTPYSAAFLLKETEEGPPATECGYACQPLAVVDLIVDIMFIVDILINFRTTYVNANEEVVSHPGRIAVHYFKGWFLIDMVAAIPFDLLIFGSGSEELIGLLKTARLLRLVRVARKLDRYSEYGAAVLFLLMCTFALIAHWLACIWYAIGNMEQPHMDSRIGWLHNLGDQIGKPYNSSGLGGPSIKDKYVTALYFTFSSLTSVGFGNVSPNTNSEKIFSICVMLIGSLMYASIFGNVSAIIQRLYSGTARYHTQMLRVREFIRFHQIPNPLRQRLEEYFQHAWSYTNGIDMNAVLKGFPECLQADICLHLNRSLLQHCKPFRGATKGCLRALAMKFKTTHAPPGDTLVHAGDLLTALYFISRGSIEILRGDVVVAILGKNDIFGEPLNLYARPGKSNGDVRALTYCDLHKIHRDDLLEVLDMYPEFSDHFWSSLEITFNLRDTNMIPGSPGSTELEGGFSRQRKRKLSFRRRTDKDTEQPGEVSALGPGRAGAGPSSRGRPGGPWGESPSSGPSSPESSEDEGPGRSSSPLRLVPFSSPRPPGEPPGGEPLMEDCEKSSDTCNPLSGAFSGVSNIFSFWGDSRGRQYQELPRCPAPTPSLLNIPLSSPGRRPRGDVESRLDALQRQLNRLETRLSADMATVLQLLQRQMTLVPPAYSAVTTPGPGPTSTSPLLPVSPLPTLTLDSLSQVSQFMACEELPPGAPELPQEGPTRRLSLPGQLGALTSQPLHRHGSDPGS
Sequence of CYP2D6 (P10635 whole entry): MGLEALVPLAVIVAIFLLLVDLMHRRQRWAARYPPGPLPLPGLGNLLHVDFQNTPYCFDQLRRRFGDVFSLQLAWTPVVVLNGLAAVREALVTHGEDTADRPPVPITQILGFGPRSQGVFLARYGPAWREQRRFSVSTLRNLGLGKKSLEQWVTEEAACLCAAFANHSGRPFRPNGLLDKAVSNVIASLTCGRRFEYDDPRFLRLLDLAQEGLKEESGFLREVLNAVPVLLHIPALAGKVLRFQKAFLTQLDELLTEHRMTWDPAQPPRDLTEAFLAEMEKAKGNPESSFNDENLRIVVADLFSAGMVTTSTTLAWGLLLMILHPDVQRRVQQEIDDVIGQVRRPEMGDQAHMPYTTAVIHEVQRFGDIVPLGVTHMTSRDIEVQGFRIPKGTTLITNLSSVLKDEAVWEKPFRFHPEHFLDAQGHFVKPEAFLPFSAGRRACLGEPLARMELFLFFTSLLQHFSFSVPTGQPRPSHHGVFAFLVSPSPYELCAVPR

| Structure (SMILES) | remaining at 1 h, 1 µM [1] [%] | inhibition [2] [%] | inhibition [3] [%] | IC50 (Prostaglandin E synthase) [nM] | inhibition at 20 min, 10 µM (CYP1A2) [%] | inhibition at 20 min, 10 µM (CYP2D6) [%] | inhibition at 20 min, 10 µM (CYP3A4) [%] | inhibition at 20 min, 10 µM (CYP2C9) [%] | inhibition at 40 min, 10 µM (CYP2C19) [%] | fraction unbound at 5 h, 10 µM [4] | inhibition at 5 min, 10 µM [5] [%] | inhibition [6] [%] | IC50 [7] [nM] | IC50 [8] [nM] | inhibition at 10 µM (hERG (KCNH2)) [%] | inhibition (CHO) [%] |
| --- | --- | --- | --- | --- | --- | --- | --- | --- | --- | --- | --- | --- | --- | --- | --- | --- |
| CC1(C)Cc2c(c(C(=O)Nc3ccc(C(F)(F)F)cn3)cc3nc(Nc4c(Cl)cccc4Cl)[nH]c23)O1 | 91 | 4.3 | 0 | 261 | 4 | 9 | 40 | 56 | 15 | 0.0016 | 35.9 | 15.1 | 12 | 259 | 5.4 | 7.1 |
| Cn1c(Nc2c(F)cccc2Cl)nc2cc(C(=O)Nc3cccc(C(F)(F)F)c3)c3c(c21)CC(C)(C)O3 | 98 | 3.9 | 24 | 405 | 5 | 29 | 8 | 19 | 36 | 0.0028 | 6.5 | 16.5 | 4.3 | 188 | 26.5 | 3.4 |
| CC1(C)Cc2c(c(C(=O)Nc3cc(C(F)(F)F)ccc3F)cc3nc(Nc4c(F)cccc4Cl)[nH]c23)O1 | 89 | 5.6 | 4.2 | 256 | 22 | 12 | 2 | 35 | 33 | 0.0035 | 28.7 | 5.8 | 14 | 204 | 5.8 | 11.7 |

Stronger by IC50 (Prostaglandin E synthase), values ahead:

| remaining at 1 h, 1 µM [1] [%] | inhibition [2] [%] | inhibition [3] [%] | IC50 (Prostaglandin E synthase) [nM] | inhibition at 20 min, 10 µM (CYP1A2) [%] | inhibition at 20 min, 10 µM (CYP2D6) [%] | inhibition at 20 min, 10 µM (CYP3A4) [%] | inhibition at 20 min, 10 µM (CYP2C9) [%] | inhibition at 40 min, 10 µM (CYP2C19) [%] | fraction unbound at 5 h, 10 µM [4] | inhibition at 5 min, 10 µM [5] [%] | inhibition [6] [%] | IC50 [7] [nM] | IC50 [8] [nM] | Structure (SMILES) | inhibition at 10 µM (hERG (KCNH2)) [%] | inhibition (CHO) [%] |
| --- | --- | --- | --- | --- | --- | --- | --- | --- | --- | --- | --- | --- | --- | --- | --- | --- |
| 100 | 7.5 | 21.1 | 222 | 24 | -2 | -4 | 15 | 16 | 0.0004 | 31 | 19.5 | 19 | 340 | Cc1cccc(Cl)c1Nc1nc2cc(C(=O)Nc3cc(C(F)(F)F)ccc3F)c3c(c2[nH]1)CC(C)(C)O3 | 12.3 | 0 |
| 100 | 2.5 | 0 | 208 | -6 | 19 | 46 | 48 | 55 | 0.0136 | 23.1 | 0 | 24 | 465 | CC1(C)Cc2c(c(C(=O)Nc3ccc(F)c(C(F)(F)F)c3)cc3nc(Nc4c(F)cccc4Cl)[nH]c23)O1 | 3.8 | 10.5 |
| 83 | 20.1 | 11 | 162 | 28 | 14 | 16 | 28 | 14 | 0.0158 | 43.2 | 27.6 | 46 | 222 | Cc1cccc(Cl)c1Nc1nc2cc(C(=O)Nc3cc(C(F)F)ccc3F)c3c(c2[nH]1)CC(C)(C)O3 | 11.8 | 0.7 |
